Holding throughout (assay type): functional, cell-based
For assay [1], the system named is PANC-1. Kind of assay: Cytotoxicity against human PANC1 cells assessed as inhibition of cell viability after 6 days by MTT assay. Particulars: PANC-1, 144 h. In a few lines: (§1)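 Temsirolimus, sunitinib, gemcitabine and 5-fluorouracil served as positive controls.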
For orientation: Formazan colour is commonly taken as a measure of viable cells.

Assay [2] is described as follows: Cytotoxicity against human MiaPaCa cells assessed as inhibition of cell viability after 6 days by MTT assay. The conditions noted are these: MIA PaCa-2, 144 h. The gist of the method: as §1
Assay [3] deals with ACHN. Kind of assay: Cytotoxicity against human ACHN cells assessed as inhibition of cell viability after 6 days by MTT assay. Particulars: 144 h. In a few lines:
as §1

Assay [4] concerns A498. Briefly: Cytotoxicity against human A498 cells assessed as inhibition of cell viability after 6 days by MTT assay. Particulars: A498, 144 h. The gist of the method:
as §1

As usually defined, the IC50 is the point on the concentration scale where inhibition reaches its midpoint. Turning to `O=c1[nH]cc(F)c(=O)[nH]1` [FLUOROURACIL], the IC50 in assay [1] stood at 50 µM.
Regarding `Nc1ccn([C@@H]2O[C@H](CO)[C@@H](O)C2(F)F)c(=O)n1` [GEMCITABINE], the IC50 in assay [2] was 3 µM.
On to `CC1=C[C@]2(C=C(CO)[C@H]3CC(=O)C(C)=C[C@H]3O2)O[C@H](/C=C(\C)CCC(=O)C(C)C)C1` [PHORBAKETAL E], for which the IC50 in assay [1] amounted to 25.3 µM; in assay [3], 18 µM; in assay [2] it was 16.7 µM; in assay [4], 12.5 µM.
Consider `CC(=O)O[C@@H]1C[C@@H]2C(CO)=C[C@]3(C=C(C)C[C@@H](/C=C(\C)C/C=C/C(C)(C)OO)O3)O[C@@H]2C=C1C` [PHORBAKETAL F], for which the IC50 in assay [1], in assay [3], in assay [2] and in assay [4] was above 50 µM each time.
Regarding `CC(=O)O[C@H]1C[C@@H]2C(CO)=C[C@]3(C=C(C)C[C@@H](/C=C(\C)C/C=C/C(C)(C)OO)O3)O[C@@H]2C=C1C` [PHORBAKETAL G], the IC50 in assay [1], in assay [3], in assay [2] and in assay [4] was above 50 µM each time.
As for `CC(C)=CCC/C(C)=C/[C@@H]1CC(C)=C[C@]2(C=C(C=O)[C@H]3C[C@@H](O)C(C)=C[C@H]3O2)O1` [PHORBAKETAL H], the IC50 in assay [1] was above 50 µM; in assay [3], above 50 µM; in assay [2], above 50 µM; in assay [4], 9.8 µM.
`CC(C)=CCC/C(C)=C/[C@@H]1CC(C)=C[C@]2(C=C(C=O)[C@H]3CC(=O)C(C)=C[C@H]3O2)O1` [PHORBAKETAL I]: the IC50 in assay [1] worked out at 12.8 µM; in assay [3], 22.3 µM; in assay [2] it was 22 µM; in assay [4], 9 µM.
Take `CC(=O)O[C@@H]1C[C@@H]2C(C=O)=C[C@]3(C=C(C)C[C@@H](/C=C(\C)CCC=C(C)C)O3)O[C@@H]2C=C1C` [PHORBAKETAL J]: the IC50 in assay [1], in assay [3], in assay [2] and in assay [4] was above 50 µM each time.
`CC(=O)O[C@H]1C[C@@H]2C(C=O)=C[C@]3(C=C(C)C[C@@H](/C=C(\C)CCC=C(C)C)O3)O[C@@H]2C=C1C` [PHORBAKETAL K]: the IC50 in assay [1], in assay [3], in assay [2] and in assay [4] was above 50 µM in each case.
For the compound `C=C(C[C@H](O)/C=C(\C)CC/C=C(\C)CCC=C(C)C)[C@H]1CC(=O)C(C)=C[C@H]1O` [PHORBIN A], the IC50 in assay [1] worked out at 7.8 µM; in assay [3], 10 µM; in assay [2], 5.2 µM; in assay [4] it was 4.9 µM.
For the compound `CCN(CC)CCNC(=O)c1c(C)[nH]c(/C=C2\C(=O)Nc3ccc(F)cc32)c1C` [SUNITINIB], the IC50 in assay [3] was 2.5 µM.
Turning to `CO[C@H]1C[C@@H]2CC[C@@H](C)[C@@](O)(O2)C(=O)C(=O)N2CCCC[C@H]2C(=O)O[C@H]([C@H](C)C[C@@H]2CC[C@@H](OC(=O)C(C)(CO)CO)[C@H](OC)C2)CC(=O)[C@H](C)/C=C(\C)[C@@H](O)[C@@H](OC)C(=O)[C@H](C)C[C@H](C)/C=C/C=C/C=C/1C` [TEMSIROLIMUS], the IC50 in assay [4] stood at 0.5 µM.

The record behind these values is ChEMBL document CHEMBL2331092, “Bioactive sesterterpenoids from a Korean sponge Monanchora sp” (J Nat Prod, 2013).
